Here are results for 1 compound from ChEMBL document CHEMBL4411269, “Required Immunoproteasome Subunit Inhibition Profile for Anti-Inflammatory Efficacy and Clinical Candidate KZR-616 ((2 S,3 R)- N-(( S)-3-(Cyclopent-1-en-1-yl)-1-(( R)-2-methyloxiran-2-yl)-1-oxopropan-2-yl)-3-hydroxy-3-(4-methoxyphenyl)-2-(( S)-2-(2-morpholinoacetamido)propanamido)propenamide)” (J Med Chem, 2018).

Series [1] relates to PBMC. Nature of the series: Antiinflammatory activity in human PBMC assessed as reduction in LPS-stimulated p40 subunit of […] expression at 500 nM preincubated for 1 hr followed by LPS stimulation measured after 24 hrs by ELISA. It counts as functional, cell-based. The method, boiled down: (§1)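 Cryopreserved healthy-donor PBMC in RPMI 1640 with 5% heat-inactivated FBS, 250 000 cells/well. Compound (0.1% DMSO final) for 1 h at 37 °C, 5% CO2, then 4 washes with medium. Stimulated with 1 μg/mL LPS for 24 h; supernatant TNFα, IL-6 and IL-12/23p40 by electrochemiluminescent immunoassay. Mean level relative to DMSO controls, n = 6.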

Series [2] deals with Mus musculus. In words: In vivo inhibition of LMP7 in Balb/c mouse splenocytes at 5 mg/kg, iv followed by dosing repeat on day 6, 8, 11, 13 and 15 and measured on 1 hr post last dose. The class given is functional, organism-based. The essentials: (§2)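 BALB/c mice dosed iv bolus in 10% sulfobutyl ether−β-cyclodextrin/10 mM sodium citrate pH 3.5; tissues taken 1 h after administration. Splenocytes strained and red cells lysed; kidney frozen, then bead-homogenized. Hypotonic lysate (20 mM Tris pH 8, 5 mM EDTA) at 1 mg/mL (spleen) or 5 mg/mL (kidney) run in the ProCISE active-site ELISA. Background-subtracted, protein-normalized activity relative to vehicle animals; n = 3.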

In series [3] the test system is Mus musculus. Nature of the series: In vivo inhibition of proteosome beta 5 in Balb/c mouse kidney at 5 mg/kg, iv followed by dosing repeat on day 6, 8, 11, 13 and 15 and measured on 1 hr post last dose. It counts as functional, organism-based. The essentials: as §2
Series [4] has as its target T1, Proteasome subunit beta type-9 (Homo sapiens) (UniProt P28065).
T1 sequence (whole entry): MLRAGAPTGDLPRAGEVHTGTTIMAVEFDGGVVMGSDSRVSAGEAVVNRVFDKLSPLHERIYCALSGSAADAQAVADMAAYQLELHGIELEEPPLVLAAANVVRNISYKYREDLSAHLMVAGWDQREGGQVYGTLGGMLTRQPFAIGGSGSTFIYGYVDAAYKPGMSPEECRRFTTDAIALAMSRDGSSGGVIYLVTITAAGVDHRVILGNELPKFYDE
Particulars: 500 nM.

The target in series [5] is T2, Proteasome subunit beta type-10 (Homo sapiens) (UniProt P40306).
T2 sequence (whole entry): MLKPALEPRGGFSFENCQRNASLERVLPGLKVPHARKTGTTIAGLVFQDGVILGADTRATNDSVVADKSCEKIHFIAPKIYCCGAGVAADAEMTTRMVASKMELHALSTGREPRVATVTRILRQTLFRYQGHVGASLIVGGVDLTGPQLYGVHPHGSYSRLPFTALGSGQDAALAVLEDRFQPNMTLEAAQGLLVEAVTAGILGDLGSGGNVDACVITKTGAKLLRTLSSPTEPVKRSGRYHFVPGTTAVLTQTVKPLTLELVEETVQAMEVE
In words: Inhibition of MECL1 in human PBMC at 500 nM by ELISA. The essentials: (§3)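 Cryopreserved healthy-donor human PBMC in RPMI 1640 with 5% heat-inactivated FBS, exposed to compound (0.1% DMSO final) for 1 h at 37 °C, 5% CO2, then washed. Subunit-specific active-site occupancy read by ProCISE: biotinylated active-site probe binding, denaturation, streptavidin capture, subunit-specific antibody and HRP chemiluminescence. Signal normalized to protein and expressed relative to DMSO controls.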
Background: ELISA stands for enzyme-linked immunosorbent assay.

The nature of series [6]: Clearance in Balb/c mouse at 2 mg/kg, iv. The class given is ADME, organism-based. Particulars: in vivo. The essentials: (§4)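 Female BALB/c mice aged 7−8 weeks, given 2 mg/kg iv in 25% PEG300/WFI. Cardiac blood taken at 2, 5, 10, 20, 30, 60 and 120 min postdose into sodium heparin and processed to plasma (n = 3/time point). Proteins precipitated with acetonitrile; drug measured by LC−MS/MS. Noncompartmental analysis of mean concentrations at nominal times and target doses.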

Series [7] has as its system Mus musculus. In words: In vivo inhibition of LMP2 in Balb/c mouse splenocytes at 5 mg/kg, iv followed by dosing repeat on day 6, 8, 11, 13 and 15 and measured on 1 hr post last dose. The class given is functional, organism-based. The essentials: as §2
A short description of series [8]: Half life in Balb/c mouse at 2 mg/kg, iv. Particulars: in vivo. It counts as ADME, organism-based. The essentials: as §4
The subject of series [9] is PBMC. Nature of the series: Antiinflammatory activity in human PBMC assessed as reduction in LPS-stimulated IL-6 expression at 500 nM preincubated for 1 hr followed by LPS stimulation measured after 24 hrs by ELISA. The class given is functional, cell-based. The method, boiled down:
as §1

The test system of series [10] is PBMC. In words: Antiinflammatory activity in human PBMC assessed as reduction in anti-CD3/CD28 antibody-stimulated TNF-alpha expression at 500 nM preincubated for 1 hr followed by anti-CD3/CD28 antibody stimulation measured after 24 hrs by ELISA. It counts as functional, cell-based. The essentials: (§5)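 Healthy-donor PBMC, thawed from cryopreservation, 250 000 cells/well in RPMI 1640/5% FBS. Pretreated 1 h at 37 °C with compound alone or combined (0.1% DMSO final), washed 4 times, then stimulated 24 h with anti-CD3 and anti-CD28 antibodies. TNFα and IFNγ in supernatants by electrochemiluminescent ELISA; expressed relative to DMSO-treated controls (n = 6).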

In series [11] the test system is Mus musculus. Nature of the series: Antiarthritic activity in type 2 collagen antibody/LPS induced Balb/c mouse assessed as reduction in disease burden at 5 mg/kg, iv followed by dosing repeat on day 6, 8, 11, 13 and 15 and measured until day 18. It counts as functional, organism-based. The essentials: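 CAIA in 7−8 week old female BALB/c mice on breeder chow. Induced with 1.75 mg of a 5-antibody anti-type II collagen cocktail iv on day 0, then 25 μg LPS ip on day 3. Dosed as single iv boluses in 10% (w/v) sulfobutyl ether−β-cyclodextrin/10 mM sodium citrate (pH 3.5); vehicle-treated group included.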

Series [12] concerns PBMC. Nature of the series: Antiinflammatory activity in human PBMC assessed as reduction in anti-CD3/CD28 antibody-stimulated IFN-gamma expression at 500 nM preincubated for 1 hr followed by anti-CD3/CD28 antibody stimulation measured after 24 hrs by ELISA. The class given is functional, cell-based. The essentials:
as §5

In series [13] the test system is Mus musculus. In words: In vivo inhibition of MECL-1 in Balb/c mouse splenocytes at 5 mg/kg, iv followed by dosing repeat on day 6, 8, 11, 13 and 15 and measured on 1 hr post last dose. The class given is functional, organism-based. The essentials: as §2
The nature of series [14]: Toxicity in Balb/c mouse assessed as change in body weight at 5 mg/kg, iv followed by dosing repeat on day 6, 8, 11, 13 and 15 and measured until day 18. It counts as organism-based. Particulars: in vivo.
The nature of series [15]: Toxicity in Balb/c mouse assessed as effect on cage-side observations at 5 mg/kg, iv followed by dosing repeat on day 6, 8, 11, 13 and 15 and measured until day 18. As to conditions: in vivo. It counts as organism-based.
Series [16] concerns PBMC. In words: Antiinflammatory activity in human PBMC assessed as reduction in LPS-stimulated TNF-alpha expression at 500 nM preincubated for 1 hr followed by LPS stimulation measured after 24 hrs by ELISA. It counts as functional, cell-based. The method, boiled down: as §1
In series [17] the test system is PBMC. In words: Cytotoxicity in human PBMC assessed as reduction in cell viability at 500 nM relative to control. The class given is cell-based. Particulars: 0.5 µM.
Series [18] addresses T3, Proteasome subunit beta type-8 (Homo sapiens) (UniProt P28062).
T3 sequence (whole entry): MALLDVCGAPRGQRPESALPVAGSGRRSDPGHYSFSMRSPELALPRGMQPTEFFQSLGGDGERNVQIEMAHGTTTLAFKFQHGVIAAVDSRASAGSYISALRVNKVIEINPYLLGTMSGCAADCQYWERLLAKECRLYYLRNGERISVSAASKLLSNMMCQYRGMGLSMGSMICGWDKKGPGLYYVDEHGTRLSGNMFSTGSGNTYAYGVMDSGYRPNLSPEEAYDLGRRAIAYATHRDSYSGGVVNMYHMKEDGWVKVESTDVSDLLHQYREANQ
In words: Inhibition of LMP7 in human PBMC at 500 nM by ELISA. The method, boiled down: as §3

Activity calls are given as the source filed them. No cut-off for these calls is given here.

By clearance is commonly meant the volume of plasma or blood freed of the substance per unit of time. A low value points to inefficient removal. As a reminder, the half-life is the time in which the quantity being followed falls by half. A low value points to fast loss.

For `C[C@]1(C(=O)[C@H](Cc2ccccc2)NC(=O)[C@H](CO)NC(=O)c2cccc(=O)[nH]2)CO1`, the outcome with PBMC [1], in the series on PBMC [9], in the series on PBMC [10], with Mus musculus [11], in the series on PBMC [12] and with PBMC [16] was inactive. For the same compound, the inhibition entry (with Mus musculus [2]; in the series on Mus musculus [3]; in series [4]; in [5]; in the series on Mus musculus [7]; in the series on Mus musculus [13]) was “Active” throughout. The inhibition result in [18] is “Active”. Also, the clearance in series [6] is greater than 73 mL/min/kg. Besides, in series [8], the half-life was less than 7 min. Also, the Activity result is listed as “Non-Toxic” in series [14], “Non-Toxic” in [15] and 30% with PBMC [17].
